Source: PubChem (several laboratories)
RAM inhibit: yeast RAM network inhibition. S. cerevisiae dse1pr::URA3 reporter, 5-FOA growth OD615, 2 d; analog-sensitive cbk1-as2 kinase mutant strain. inhibition, % at 50 µM. actives 1.8% (n = 190,000). AID 868;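 active = inhibition above a set limit, 3 SD over mean compound inhibition, cut at about 8.4% in these data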;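 note: inhibition rescues growth on 5-FOA so higher OD means more RAM inhibition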
Yeast growth inh: reduces growth of yeast BB579 in restrictive medium. AID 804. actives 0.51% (n = 140,000). inhibition, % at 10 µM. S. cerevisiae BB579 growth, OD615, 48 h;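 active = inhibition above a set limit, 3 SD over the mean compound inhibition, cut at about 44% in these data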
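Material: Saccharomyces cerevisiae DeaD strain BB579, replicative lifespan model yeast; buffer or medium: CSMM-D restrictive synthetic medium containing dextrose (glucose); compound: 10 µM single dose, DMSO 0.25%; timing: 48 h compound exposure at 30 °C after 4 h preincubation; signal: turbidity as optical density at 615 nm; benchmarks: positive control amphotericin B 10 µg/mL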
Insulin prom inh: TRM-6 insulin promoter activity inhibition. TRM-6 cells, insulin promoter-eGFP reporter, imaging; reporter expression induced with tamoxifen. inhibition, % at 2 µM. actives 0.9% (n = 130,000). AID 1273;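 active = inhibition above the mean plus 3 SD, with well images judged a real hit on visual review, cut at about 60% in these data, passing the limit was not always enough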
Mdm2 ligase inh: blocks human Mdm2 ubiquitin ligase activity | Q00987 | cell-based MDM2 ubiquitination luciferase reporter, 2 h; 0 = plate control, 100 = twice control, blank-subtracted | signal enhancement, % at 5 µM | actives 0.11% (n = 210,000);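 active = signal enhancement of 30% or more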;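 note: luminescence tracks abundance of the self-degrading MDM2-luciferase fusion protein; higher signal means inhibition of MDM2 E3 ligase activity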
Target sequence (Q00987 whole entry, looked up, the tested form may be a part): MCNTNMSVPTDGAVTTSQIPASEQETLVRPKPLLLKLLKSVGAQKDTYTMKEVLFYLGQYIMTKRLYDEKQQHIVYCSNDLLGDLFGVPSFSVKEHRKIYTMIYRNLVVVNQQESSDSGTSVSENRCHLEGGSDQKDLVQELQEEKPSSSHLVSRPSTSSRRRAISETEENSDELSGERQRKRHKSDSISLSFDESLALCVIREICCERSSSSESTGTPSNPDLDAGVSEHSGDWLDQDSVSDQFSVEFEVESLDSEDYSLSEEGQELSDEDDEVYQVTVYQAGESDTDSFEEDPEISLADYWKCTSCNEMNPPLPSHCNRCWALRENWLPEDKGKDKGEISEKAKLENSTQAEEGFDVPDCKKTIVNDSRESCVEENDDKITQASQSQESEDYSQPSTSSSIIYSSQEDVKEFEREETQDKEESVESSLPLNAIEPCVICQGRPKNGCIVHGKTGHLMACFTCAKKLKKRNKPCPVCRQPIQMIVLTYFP
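Material: stable MDM2–luciferase fusion reporter cells / Quantity: 2000 cells/well / Dosing: single 5 µM compound dose, 0.2% final DMSO / Buffer or medium: DMEM / Schedule: 4 h cell settling then 2 h compound exposure, 37 °C / Detection: luminescence with SteadyLite reagent, 15 min at room temperature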
Yeast life ext: extends the lifespan of yeast; inhibition of the nicotinamide effect, % at 10 µM; S. cerevisiae growth with nicotinamide, OD615; deaD strain in restrictive glucose medium; actives 0.68% (n = 130,000);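 active = inhibition above a set limit, placed 3 SD over the median of all compounds, cut at about 26% in these data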
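System: DeaD-strain S. cerevisiae / Buffer or medium: CSMM-D, restrictive glucose (dextrose) synthetic minimal medium / Probe or stimulus: nicotinamide, 1.5 mM, co-present with compound / Compound: one concentration, 10 µM, DMSO 0.25% / Incubation: 48 h compound exposure at 30 °C, humidified / Technique: optical density (absorbance) at 615 nm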
Measles CPE: protection of cells from measles virus. protection (pct of control), % at 4 µM. actives 1.5% (n = 140,000). Measles virus-infected cells, CPE protection, absorbance; in the data active = protection mostly above about 24%, no sharp cut-off; inactive = mostly below about 26%
RAM 5-FOA: RAM network inhibitors in efflux-deficient yeast | AID 1305 | 1,200 tested, under 10 active | S. cerevisiae efflux-deficient reporter strain, 5-FOA growth OD615, 2 days | shares compounds with RAM inhibit | max inhibition, %; call rule not given here
Large screens that a line does not name were inactive (follow-up assays come after a bar, where shown). Rows were chosen to be rich in hits. Some 4% of all compounds tested hit in one or more screens of this group.

CCOC(=O)c1c(-c2ccc(OC)cc2)oc2ccc(OC(=O)N(C)C)cc12	RAM inhibit 14.5 (no result: Insulin prom inh) | RAM 5-FOA inactive
CCOP(=O)(OCC)C(Nc1cccc(C(F)(F)F)c1)c1ccc(Br)cc1 (centres undefined)	RAM inhibit 12.3 (no result: Measles CPE) | RAM 5-FOA inactive
CCCCCn1c(=O)c(C(=O)Nc2cnccn2)c(O)c2ccccc21	RAM inhibit 11.8 (no result: Yeast growth inh, Insulin prom inh, Yeast life ext, Measles CPE) | RAM 5-FOA inactive
CCCCCn1c(=O)c(C(=O)Nc2nc(CC(=O)OCC)cs2)c(O)c2ccccc21	RAM inhibit 25.3 (no result: Yeast growth inh, Yeast life ext, Measles CPE) | RAM 5-FOA inactive
CCOCCSc1nc2c(c(-c3cccs3)c1C#N)CC/C2=C/c1cccs1	RAM inhibit 12.0 | RAM 5-FOA inactive
CCC(CC)NC1CCCCC1OC (centres undefined)	Measles CPE 26.4
CC(C)C12CN3CC(C(C)C)(CN(C1)C3c1cccnc1)C2=O (centres undefined)	none
CC(C)[C@H](CN(N=O)[C@@H](Cc1ccccc1)CN(C)N=O)N(CCc1ccccc1)N=O	RAM inhibit 13.2 (no result: Yeast growth inh, Insulin prom inh, Mdm2 ligase inh, Yeast life ext, Measles CPE) | RAM 5-FOA inactive
Cc1ccc(-c2nc(N(C)C3CCN(C)CC3)c3ccccc3n2)cc1	none
Nc1c(C(=O)NC2CCCC2)c2nc3ccccc3nc2n1CC1CCCO1 (centres undefined)	none (no result: Insulin prom inh)
N=Cc1c(O)n(-c2ccccc2)c(=O)n(-c2ccccc2)c1=O	none (no result: RAM inhibit, Yeast growth inh, Insulin prom inh, Yeast life ext, Measles CPE)
C=CCN1C(=O)/C(=C/c2ccc3c(c2)CCCN3CCC)C(=O)NC1=S	none
O=C1/C(=C/c2cc3c(cc2Cl)OCO3)N2CCC1CC2	none
Cc1ccc(/C=C/C2=NN(Cc3ccc(Cl)c(Cl)c3)C(=O)CC2)cc1	RAM inhibit 12.0 (no result: Insulin prom inh, Mdm2 ligase inh) | RAM 5-FOA inactive
CN1CCN(c2ccc(N)cc2Cl)CC1	none (no result: Yeast growth inh, Yeast life ext, Measles CPE)
COc1ccc(-c2csc(NC(=O)COC(=O)Cc3ccccc3)n2)cc1OC	none
Cc1ccnc(NS(=O)(=O)c2ccc(N=Cc3c(O)n(C)c(=O)n(C)c3=O)cc2)n1	none (no result: Yeast growth inh, Insulin prom inh, Yeast life ext, Measles CPE)
CN(C)c1ccc(/C=C/C=C2/C(=O)NC(=O)N(c3ccccc3)C2=O)cc1	RAM inhibit 25.8 (no result: Yeast growth inh, Insulin prom inh, Yeast life ext, Measles CPE) | RAM 5-FOA inactive
O=C1C(=O)c2ccccc2-c2ccccc21	Yeast growth inh 99.8
CC1CCc2c(sc3nc(CSc4n[nH]c(N)n4)[nH]c(=O)c23)C1 (centres undefined)	RAM inhibit 11.7 | RAM 5-FOA inactive
CCN1C(=O)/C(=C/c2ccc3c(c2)CCN3CCCCl)C(=O)NC1=S	RAM inhibit 16.5 | RAM 5-FOA inactive
Cc1ccc(Cn2nc(C)c(C=O)c2Cl)cc1	none (no result: Yeast growth inh, Yeast life ext, Measles CPE)
COC1CCCCC1NCCc1ccccc1 (centres undefined)	none (no result: Yeast growth inh, Yeast life ext, Measles CPE)
CCC(=O)c1c(O)n(C2CCCCCC2)c(=O)[nH]c1=O	Yeast growth inh 89.5
O=[N+]([O-])/C=C/c1c(OCc2ccccc2)ccc2ccccc12	RAM inhibit 12.9 | RAM 5-FOA inactive
Cc1oc2ccc(OC(=O)N(C)C)cc2c1C(=O)OC(C)C	none
CN(C)c1cccc2c(C#N)ccc(N(C)C)c12	Insulin prom inh 86.7 (no result: Yeast growth inh, Yeast life ext, Measles CPE)
